Measured values: ChEMBL document CHEMBL1125311, “Inhibition of human leukocyte elastase. 4. Selection of a substituted cephalosporin (L-658,758) as a topical aerosol” (J Med Chem, 1992)

Key:
[1] = target: T1, Neutrophil elastase (Homo sapiens) (UniProt P08246)
T1 sequence (whole entry): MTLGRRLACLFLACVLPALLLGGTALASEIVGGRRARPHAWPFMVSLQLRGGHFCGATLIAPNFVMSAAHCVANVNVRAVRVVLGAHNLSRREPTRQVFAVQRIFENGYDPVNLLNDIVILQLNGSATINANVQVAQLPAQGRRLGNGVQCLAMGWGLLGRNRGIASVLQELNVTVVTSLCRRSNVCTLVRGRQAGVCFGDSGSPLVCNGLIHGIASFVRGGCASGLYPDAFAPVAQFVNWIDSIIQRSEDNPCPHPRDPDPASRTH

Cricetinae gen. sp. [2] = experiment: Compound was evaluated in vivo for inhibition of HLE-induced hemorrhage in hamster lung at 100 microg 30 min after administration; assay type: functional, Cricetulus griseus
Method in brief: (§1)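 Hamster, intratracheal dosing of compound (per animal) 30 min before IT instillation of 50 μg HLE (50 units in Experimental); hemorrhage read 3 h later: lungs lavaged with saline, hemoglobin in lavage measured at 414 nm. Percent inhibition from drug-treated vs vehicle-treated hemorrhage; three animals per dose and time. Titration at 100, 30, 10, 3 μg/animal gives ED50.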

Cricetinae gen. sp. [3] = experiment: Compound was evaluated in vivo for inhibition of HLE-induced hemorrhage in hamster lung at 100 microg 90 min after administration; assay type: functional, Cricetulus griseus
[4] = Half-life value of the compound.; assay type: ADME
Method in brief: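 Chemical stability: compound dissolved at 1 mg/mL in 0.5 M MOPS, pH 8.0, held at 25 °C in capped vial; aliquots quenched in 2% aqueous TFA and analysed by reverse-phase HPLC over one to two half-lives. Peak areas fit to first-order decay F(t)=A/2^(t/t1/2) to give t1/2.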

Cricetinae gen. sp. [5] = experiment: Compound was evaluated in vivo for inhibition of HLE-induced hemorrhage in hamster lung at 200 microg 2 hr after administration prior to HLE; assay type: functional, Cricetulus griseus
Method in brief: (§2)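 Hamster duration protocol: 200 μg/animal given intratracheally 60, 120, 180 or 240 min before IT HLE instillation; hemorrhage scored after 3 h as hemoglobin (414 nm) in saline lung lavage, relative to vehicle-treated animals; three animals per point. T50 taken as time at which 50% inhibition is still obtained.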

Cricetinae gen. sp. [6] = experiment: Compound was evaluated in vivo for inhibition of HLE-induced hemorrhage in hamster lung at 200 microg 4 hr after administration prior to HLE; assay type: functional, Cricetulus griseus
Method in brief: as §2

Cricetinae gen. sp. [7] = experiment: Compound was evaluated in vivo for inhibition of HLE-induced hemorrhage in hamster lung at 200 microg 3h after administration prior to HLE; assay type: functional, Cricetulus griseus
Method in brief: as §2

Cricetinae gen. sp. [8] = experiment: Compound was evaluated in vivo for inhibition of HLE-induced hemorrhage in hamster lung at 200 microg 1 hr after administration prior to HLE; assay type: functional, Cricetulus griseus
Method in brief: as §2

Cricetinae gen. sp. [9] = experiment: Compound was evaluated in vivo for inhibition of HLE-induced hemorrhage in hamster lung at 30microg, 30 min after administration prior to HLE; assay type: functional, Cricetulus griseus
Method in brief: as §1

Cricetinae gen. sp. [10] = experiment: Compound was evaluated in vivo for inhibition of HLE-induced hemorrhage in hamster lung at 100 microg, 30 min after administration prior to HLE; assay type: functional, Cricetulus griseus
Method in brief: as §1

Neutrophil elastase [11] = target: T2, Neutrophil elastase (Homo sapiens, UniProt P08246); experiment: In vitro inhibitory activity against human leukocyte elastase
T2 sequence (P08246 whole entry): T1 sequence (whole entry)

Cricetinae gen. sp. [12] = experiment: Compound was evaluated in vivo for inhibition of HLE-induced hemorrhage in hamster lung at 100 microg, 30 min after administration; assay type: functional, Cricetulus griseus
Method in brief: as §1

Cricetinae gen. sp. [13] = experiment: Inhibitory activity against Human Leukocyte Elastase by Lung Hemorrhage assay ( at 200 ug/animal); assay type: functional, Cricetulus griseus
Method in brief: as §2

Cricetinae gen. sp. [14] = experiment: Inhibitory activity against Human Leukocyte Elastase by Lung Hemorrhage assay (at 30 min); assay type: functional, Cricetulus griseus
Method in brief: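 Hamster, intratracheal: test compound 100 μg/animal given 30 min before IT instillation of HLE (50 μg; text also says 50 units). Hemorrhage read 3 h after HLE: lungs lavaged with saline, hemoglobin measured at 414 nm. Percent inhibition from hemorrhage in drug-treated vs vehicle-treated animals; mean of three animals per dose and time.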

Cricetinae gen. sp. [15] = experiment: Compound was evaluated in vivo for inhibition of HLE-induced hemorrhage in hamster lung at 10 ug 30 min after administration prior to HLE; assay type: functional, Cricetulus griseus
Method in brief: as §1

Cricetinae gen. sp. [16] = experiment: Inhibitory activity against Human Leukocyte Elastase by Lung Hemorrhage assay (Effective dose at 15 microg); assay type: functional, Cricetulus griseus
Neutrophil elastase [17] = target: T2, Neutrophil elastase; experiment: Inhibitory activity against Human Leukocyte Elastase
Cricetinae gen. sp. [18] = experiment: Compound was evaluated in vivo for inhibition of HLE-induced hemorrhage in hamster lung at 100 microg 30 min after administration prior to HLE; assay type: functional, Cricetulus griseus
Method in brief: as §1

Cricetinae gen. sp. [19] = experiment: Compound was evaluated in vivo for inhibition of HLE-induced hemorrhage in hamster lung at 30 ug 30 min after administration prior to HLE; assay type: functional, Cricetulus griseus
Method in brief: as §1

Cricetinae gen. sp. [20] = experiment: Compound was evaluated in vivo for inhibition of HLE-induced hemorrhage in hamster lung at 100 microg 5 min after administration; assay type: functional, Cricetulus griseus
Cricetinae gen. sp. [21] = experiment: Compound was evaluated in vivo for inhibition of HLE-induced hemorrhage in hamster lung at 10microg, 30 min after administration prior to HLE; assay type: functional, Cricetulus griseus
Method in brief: as §1

Cricetinae gen. sp. [22] = experiment: Compound was evaluated in vivo for inhibition of HLE-induced hemorrhage in hamster lung at 200 microg, 1 hr after administration prior to HLE; assay type: functional, Cricetulus griseus
Method in brief: as §2

Cricetinae gen. sp. [23] = experiment: Compound was evaluated in vivo for inhibition of HLE-induced hemorrhage in hamster lung at 200 microg, 3h after administration prior to HLE; assay type: functional, Cricetulus griseus
Method in brief: as §2

Cricetinae gen. sp. [24] = experiment: Compound was evaluated in vivo for inhibition of HLE-induced hemorrhage in hamster lung at 200 microg, 4 hr after administration prior to HLE; assay type: functional, Cricetulus griseus
Method in brief: as §2

Cricetinae gen. sp. [25] = experiment: Compound was evaluated in vivo for inhibition of HLE-induced hemorrhage in hamster lung at 200 microg, 2 hr after administration prior to HLE; assay type: functional, Cricetulus griseus
Method in brief: as §2

Cricetinae gen. sp. [26] = experiment: Compound was evaluated in vivo for inhibition of HLE-induced hemorrhage in hamster lung at 400 microg, 30 min after administration; assay type: functional, Cricetulus griseus

Work on `CO[C@H]1C(=O)N2C(C(=O)OC(C)(C)C)=C(CSc3nc(=O)c(=O)[nH]n3C)CS(=O)(=O)[C@H]12` yielded a k obs / 1 [1] of 8600 M⁻¹ s⁻¹, an Inhibition (Cricetinae gen. sp. [2]) of 90% and an Inhibition (Cricetinae gen. sp. [3]) of 18%.
Work on `CO[C@H]1C(=O)N2C(C(=O)N3CCCC3)=C(COC(C)=O)CS(=O)(=O)[C@H]12` yielded a k obs / 1 [1] of 27000 M⁻¹ s⁻¹ and a half-life [4] of 16 h.
Work on `CO[C@H]1C(=O)N2C(C(=O)N(C)CCC(=O)O)=C(COC(C)=O)CS(=O)(=O)[C@H]12` yielded a k obs / 1 [1] of 500 M⁻¹ s⁻¹, an Inhibition (Cricetinae gen. sp. [5]) of 39% and an Inhibition (Cricetinae gen. sp. [6]) of 33%. The Inhibition (Cricetinae gen. sp. [7]) was -1%, the half-life [4] was 24 h and the Inhibition (Cricetinae gen. sp. [8]) was 80%.
For `CO[C@H]1C(=O)N2C(C(=O)N(CC(=O)O)Cc3ccccc3)=C(COC(C)=O)CS(=O)(=O)[C@H]12`, the Inhibition (Cricetinae gen. sp. [9]) was 30%, the Inhibition (Cricetinae gen. sp. [10]) was 42% and the Ki (Neutrophil elastase [11]) was 6.1 µM.
In the case of `CO[C@H]1C(=O)N2C(C(=O)N(C)Cc3ccccc3)=C(COC(=O)c3ccc(C(=O)O)cc3)CS(=O)(=O)[C@H]12`, the k obs / 1 [1] is reported as 10000 M⁻¹ s⁻¹.
For `CO[C@H]1C(=O)N2C(C(=O)N3CCC(C(=O)O)C3)=C(COC(C)=O)CS(=O)(=O)[C@H]12` (stereo not given in full), the k obs / 1 [1] was 1900 M⁻¹ s⁻¹.
`CO[C@H]1C(=O)N2C(C(=O)N(C)Cc3ccc(C(=O)O)cc3)=C(COC(C)=O)CS(=O)(=O)[C@H]12` gave a k obs / 1 [1] of 8600 M⁻¹ s⁻¹ and an Inhibition (Cricetinae gen. sp. [12]) of 65%.
Compound `CO[C@H]1C(=O)N2C(C(=O)N3CCCC3)=C(CSc3nc(=O)c(=O)[nH]n3C)CS(=O)(=O)[C@H]12` has a k obs / 1 [1] of 13400 M⁻¹ s⁻¹, a T50 (Cricetinae gen. sp. [13]) of 240 min and an ED50 (Cricetinae gen. sp. [14]) of 20 µg. The Inhibition (Cricetinae gen. sp. [15]) was 30%, the Inhibition (Cricetinae gen. sp. [5]) was 87% and the Inhibition (Cricetinae gen. sp. [6]) was 50%. For the same compound, the ED50 (Cricetinae gen. sp. [16]) was 30 µg, the IC50 (Neutrophil elastase [17]) was 2 µM and the Inhibition (Cricetinae gen. sp. [7]) was 64%. It also gave a half-life [4] of 20 h, an Inhibition (Cricetinae gen. sp. [8]) of 88% and an Inhibition (Cricetinae gen. sp. [18]) of 95%. It also gave an Inhibition (Cricetinae gen. sp. [19]) of 60%.
`CO[C@H]1C(=O)N2C(C(=O)N(C)CC(=O)O)=C(COC(C)=O)C(C)S(=O)(=O)[C@H]12` (stereo not given in full) showed a k obs / 1 [1] of 1400 M⁻¹ s⁻¹ and a half-life [4] of 8 h.
`CO[C@H]1C(=O)N2C(C(=O)OCc3ccc(C(=O)O)cc3)=C(COC(C)=O)CS(=O)(=O)[C@H]12` showed an Inhibition (Cricetinae gen. sp. [20]) of 98% and a half-life [4] of 5 h.
With `CO[C@H]1C(=O)N2C(C(=O)N(C)CC(=O)N(C)CCC(=O)O)=C(COC(C)=O)CS(=O)(=O)[C@H]12` the k obs / 1 [1] was 700 M⁻¹ s⁻¹, the Inhibition (Cricetinae gen. sp. [9]) was 77% and the Inhibition (Cricetinae gen. sp. [21]) was 35%. For the same compound, the Inhibition (Cricetinae gen. sp. [10]) was 86%.
With `CC[C@H]1C(=O)N2C(C(=O)N(C)CC(=O)O)=C(COC(C)=O)CS(=O)(=O)[C@H]12` the k obs / 1 [1] was 30 M⁻¹ s⁻¹ and the half-life [4] was > 50 h.
`CO[C@H]1C(=O)N2C(C(=O)N(C)CC(=O)O)=C(COC(=O)c3ccccc3)CS(=O)(=O)[C@H]12` showed a k obs / 1 [1] of 600 M⁻¹ s⁻¹, an Inhibition (Cricetinae gen. sp. [22]) of 88% and an Inhibition (Cricetinae gen. sp. [23]) of 38%. The Inhibition (Cricetinae gen. sp. [9]) was 58%, the Inhibition (Cricetinae gen. sp. [24]) was 5% and the Inhibition (Cricetinae gen. sp. [10]) was 87%. It also gave an Inhibition (Cricetinae gen. sp. [25]) of 58%.
In the case of `CO[C@H]1C(=O)N2C(C(=O)NC(C)(C)C)=C(COC(C)=O)CS(=O)(=O)[C@H]12`, the k obs / 1 [1] is reported as 2200 M⁻¹ s⁻¹ and the Inhibition (Cricetinae gen. sp. [26]) is reported as -5%.
